In ChEMBL document CHEMBL3351811, “Synthesis of heteroaryl/aryl kojic acid conjugates as stimulators of glucose uptake by GLUT4 translocation” (Eur J Med Chem, 2014):
The source made the active and inactive calls. The rule behind the calls is not given here.

Experiments:
Format in all cases: cell-based
[1] = target: T1, Solute carrier family 2, facilitated glucose transporter member 4 (Rattus norvegicus) (UniProt P19357); assay: Stimulation of rat GLUT4-mediated glucose uptake in rat L6 cells expressing myc-tagged GLUT4 at 10 uM incubated for 16 hrs by scintillation counting based 2-[3H]DG uptake assay
T1 sequence (whole entry): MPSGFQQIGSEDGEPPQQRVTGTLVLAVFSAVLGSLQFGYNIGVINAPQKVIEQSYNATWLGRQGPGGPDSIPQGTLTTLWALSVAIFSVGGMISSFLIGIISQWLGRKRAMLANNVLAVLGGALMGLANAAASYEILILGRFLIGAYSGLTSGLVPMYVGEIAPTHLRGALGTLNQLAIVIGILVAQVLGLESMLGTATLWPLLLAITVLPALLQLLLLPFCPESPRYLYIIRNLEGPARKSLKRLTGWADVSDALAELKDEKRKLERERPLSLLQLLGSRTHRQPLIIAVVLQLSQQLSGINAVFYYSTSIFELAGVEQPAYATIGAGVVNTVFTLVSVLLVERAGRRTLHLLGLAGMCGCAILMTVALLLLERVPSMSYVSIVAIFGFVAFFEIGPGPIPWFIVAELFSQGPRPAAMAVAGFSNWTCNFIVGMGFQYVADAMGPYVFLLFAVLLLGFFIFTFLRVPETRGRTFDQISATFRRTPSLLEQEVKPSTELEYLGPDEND
Procedure, shortened: (§1)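 Differentiated L6-GLUT4myc myotubes (2% FBS, 6–7 days after seeding) exposed to compound for 16 h; insulin 100 nM as positive control. Uptake measured 5 min at room temperature in HEPES-buffered saline with 10 µM 2-DG (0.5 µCi/ml 2-[3H]DG), then lysis and scintillation counting. Cytochalasin B (25 µM) background subtracted. Duplicates normalized to total protein; percent stimulation versus control cells.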

L6 = assay: Toxicity in rat L6 cells expressing myc-tagged rat GLUT4 assessed as inhibition of glucose uptake at 10 uM incubated for 16 hrs by scintillation counting based 2-[3H]DG uptake assay; details: l6, 16 h; procedure, shortened: as §1
[2] = target: T1, Solute carrier family 2, facilitated glucose transporter member 4 (Rattus norvegicus); assay: Induction of rat GLUT4 translocation in rat L6 cells expressing myc-tagged GLUT4 incubated for 3 hrs by antibody-coupled colourimetric assay
Procedure, shortened: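 L6-GLUT4myc myotubes, non-permeabilized, treated 3 h with vehicle (DMSO), insulin 100 nM or compound at 5, 10, 25 µM. Fixed in 3% paraformaldehyde 30 min, glycine-quenched, milk-blocked, then anti-myc 1.0 µg/ml 1 h. HRP secondary with o-phenylenediamine read-out at OD 492 nm. Triplicates, three independent experiments; expressed as fold over unstimulated cells.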

[3] = target: T1, Solute carrier family 2, facilitated glucose transporter member 4 (Rattus norvegicus); assay: Stimulation of rat GLUT4-mediated glucose uptake in rat L6 cells expressing myc-tagged GLUT4 at 10 uM incubated for 16 hrs in presence of 1 uM PI3K inhibitor wortmannin by scintillation counting based 2-[3H]DG uptake assay
Procedure, shortened: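 Differentiated L6-GLUT4myc myotubes treated with compound at 10 µM, with wortmannin (1 µM) present for the final hour. Uptake then measured 5 min at room temperature in HEPES-buffered saline with 10 µM 2-DG (0.5 µCi/ml 2-[3H]DG), followed by lysis and scintillation counting. Cytochalasin B (25 µM) nonspecific uptake subtracted; duplicates normalized to protein, expressed versus control.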

[4] = target: T1, Solute carrier family 2, facilitated glucose transporter member 4 (Rattus norvegicus); assay: Stimulation of rat GLUT4-mediated glucose uptake in rat L6 cells expressing myc-tagged GLUT4 incubated for 16 hrs by scintillation counting based 2-[3H]DG uptake assay; procedure, shortened: as §1

| SMILES | Activity [1] | fold change (FC) [1] | Activity [2] | Activity [3] | Activity [4] | Activity (L6) |
| --- | --- | --- | --- | --- | --- | --- |
| O=c1cc(CO)oc(C(c2ccccc2)c2csc3ccccc23)c1O (stereo not given) | inactive | – | – | – | – | – |
| Cc1ccc(C(c2ccccc2)c2oc(CO)cc(=O)c2O)s1 (stereo not given) | – | 1.21 | Dose-dependent effect | inactive | – | – |
| N#Cc1ccc2[nH]cc(C(c3ccccc3)c3oc(CO)cc(=O)c3O)c2c1 (stereo not given) | inactive | – | – | – | – | – |
| O=c1cc(CO)oc(C(c2ccccc2)c2ccc(O)cc2)c1O (stereo not given) | – | 1.34 | Dose-dependent effect | inactive | – | – |
| CCCCC(c1oc(CO)cc(=O)c1O)c1c[nH]c2ccccc12 (stereo not given) | inactive | – | – | – | – | – |
| COc1ccc(SC(c2ccccc2)c2oc(CO)cc(=O)c2O)cc1 (stereo not given) | – | 1.38 | Dose-dependent effect | inactive | Dose-dependent effect | – |
| O=c1cc(CO)oc(C(c2ccccc2)c2ccc[nH]2)c1O (stereo not given) | inactive | – | – | – | – | – |
| O=c1cc(CO)oc(C(c2ccccc2)c2cn(Cc3ccccc3)c3ccccc23)c1O (stereo not given) | inactive | – | – | – | – | Toxic |
| CCCCCn1cc(C(c2ccccc2)c2oc(CO)cc(=O)c2O)c2ccccc21 (stereo not given) | inactive | – | – | – | – | Toxic |
| CCCCCCCCC(c1oc(CO)cc(=O)c1O)c1c[nH]c2ccccc12 (stereo not given) | inactive | – | – | – | – | – |
| O=c1cc(CO)oc(C(c2ccc3ccccc3c2)c2c[nH]c3ccccc23)c1O (stereo not given) | inactive | – | – | – | – | Toxic |
| Cn1cc(C(c2ccccc2)c2oc(CO)cc(=O)c2O)c2ccccc21 (stereo not given) | inactive | – | – | – | – | – |
| O=c1cc(CO)oc(C(Sc2ccccc2)c2ccccc2)c1O (stereo not given) | – | 1.33 | Dose-dependent effect | inactive | Dose-dependent effect | – |
| O=c1cc(CO)oc(C(c2ccccc2)c2c(-c3ccccc3)[nH]c3ccccc23)c1O (stereo not given) | inactive | – | – | – | – | Toxic |

Further lines, with some results ahead:

| Activity [1] | fold change (FC) [1] | Activity [2] | Activity [3] | Activity [4] | SMILES | Activity (L6) |
| --- | --- | --- | --- | --- | --- | --- |
| inactive | – | – | – | – | COc1ccc(C(c2oc(CO)cc(=O)c2O)c2c[nH]c3ccccc23)cc1 (stereo not given) | Toxic |
| inactive | – | – | – | – | O=c1cc(CO)oc(C(c2ccc(Cl)cc2)c2c[nH]c3ccccc23)c1O (stereo not given) | Toxic |
| – | 1.25 | Dose-dependent effect | inactive | Dose-dependent effect | COc1cccc(C(c2oc(CO)cc(=O)c2O)c2c[nH]c3ccccc23)c1OC (stereo not given) | – |
| inactive | – | – | – | – | O=c1cc(CO)oc(C(c2ccc(F)cc2)c2c[nH]c3ccccc23)c1O (stereo not given) | Toxic |
| – | 1.21 | Dose-dependent effect | inactive | Dose-dependent effect | COc1ccc(OC)c(C(c2oc(CO)cc(=O)c2O)c2c[nH]c3ccccc23)c1 (stereo not given) | – |
| – | 1.25 | Dose-dependent effect | inactive | Dose-dependent effect | COc1ccc2[nH]cc(C(c3ccccc3)c3oc(CO)cc(=O)c3O)c2c1 (stereo not given) | – |
| inactive | – | – | – | – | O=c1cc(CO)oc(C(c2ccc(Br)cc2)c2c[nH]c3ccccc23)c1O (stereo not given) | Toxic |
| inactive | – | – | – | – | O=c1cc(CO)oc(C(c2ccccc2)c2c[nH]c3ccccc23)c1O (stereo not given) | Toxic |
